Screening results as filed in PubChem BioAssay.
Compounds with a hit are over-represented: about 1.2% of the library has one in this group of screens.
TRPN1 ag – agonists of zebrafish TRPN1 channel; HEK293 zebrafish TRPN1-YFP, Fluo-8 calcium fluorescence; 100% = response to 87 µM carbachol; activation, % at 3 µM; hit rate 0.18% among 220,000;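 active = activation above its plate's cutoff, the mean activation of test wells on that plate plus 3 SD, cut at about 19% in these data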;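 note: 0% = DMSO alone and 100% = 87 µM carbachol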
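Control set: carbachol 87 µM as high control, DMSO as low control; system: HEK293 stable line with zebrafish TRPN1-YFP; read-out: % activation versus carbachol response; detection: intracellular calcium fluorescence with Fluo-8; doses: single test compound dose, 3 µM nominal, 0.3% DMSO; schedule: dye 1 h 37 °C plus 30 min RT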
CRFBP-R2 block – blocks CRF-induced signaling of the CRF-BP/CRF-R2 complex; hit rate 0.59% among 350,000; HEK293 CRF-R2/CRF-BP, CRF-induced calcium fluorescence; inhibition, % at 11.8 µM;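 active = inhibition of the ligand-induced calcium signal above about 50% at the single tested concentration, limit read from the data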
TRPML3 ag – agonists of human TRPML3 channel; Q8TDD5; HEK293 TRPML3-YFP, Fluo-8 calcium fluorescence; 100% = the carbachol control signal; activation, % at 3 µM; hit rate 0.29% among 220,000; AID 1448;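 active = activation above its plate's cutoff, the mean activation of the plate's test wells plus 3 SD, cut at about 12% in these data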;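 note: 0% = DMSO only wells and 100% = carbachol wells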
Target sequence (Q8TDD5 whole entry, looked up): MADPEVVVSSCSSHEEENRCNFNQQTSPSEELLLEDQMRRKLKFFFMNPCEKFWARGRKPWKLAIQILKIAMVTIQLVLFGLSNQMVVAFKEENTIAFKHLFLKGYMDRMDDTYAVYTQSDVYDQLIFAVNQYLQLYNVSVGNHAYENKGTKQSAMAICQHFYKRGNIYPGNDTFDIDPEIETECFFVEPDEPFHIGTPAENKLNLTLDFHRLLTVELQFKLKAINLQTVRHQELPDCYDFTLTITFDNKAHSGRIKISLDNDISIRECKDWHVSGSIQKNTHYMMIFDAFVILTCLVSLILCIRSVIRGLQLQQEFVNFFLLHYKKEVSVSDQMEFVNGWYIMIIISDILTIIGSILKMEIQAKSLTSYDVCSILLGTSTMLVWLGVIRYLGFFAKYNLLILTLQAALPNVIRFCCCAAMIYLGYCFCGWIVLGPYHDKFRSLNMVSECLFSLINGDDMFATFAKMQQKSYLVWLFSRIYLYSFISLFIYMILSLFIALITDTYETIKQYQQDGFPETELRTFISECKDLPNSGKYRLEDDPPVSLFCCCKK
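Test system: HEK293 cells stably carrying human TRPML3-YFP; Doses: single dose, 3 µM final nominal compound, 0.3% DMSO final; Schedule: dye loading 1 h 37 °C then 30 min ambient, 125 s read; Technique: Fluo-8 calcium fluorescence; Benchmarks: high control carbachol 87 µM, low control DMSO.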
CRFBP-R2 agonist – CRF-BP/CRF-R2 complex agonism | HEK293 CRF-R2/CRF-BP, calcium dye fluorescence (FLIPR); percent of saturating CRF peptide response | activation, % at 13.2 µM | hit rate 0.46% among 350,000 | AID 588473;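 active = activation of at least 50%, plus an integration ratio under a set limit after plate pattern correction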;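 note: plate controls were neutral control wells without compound for no effect and CRF at EC100 for full effect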
* marks the source's active call; other numbers are inactive results; nt = not tested or not shown.

SMILES	TRPN1 ag	CRFBP-R2 block	TRPML3 ag	CRFBP-R2 agonist
O=C(Nc1nc(-c2ccccc2)cs1)c1ccc2c(c1)S(=O)(=O)c1ccccc1C2=O	1	86*	1	0
CCN(CC)S(=O)(=O)c1ccc(Cl)c(NC(=O)c2cc(Cl)cc(Cl)c2)c1	2	53*	0	1
O=C(Nc1nc2c(s1)CN(Cc1ccccc1)CC2)c1cccc(S(=O)(=O)N2CCc3ccccc32)c1	11	-92	3	93*
Nc1nonc1C(=O)N/N=C/c1cc(Br)ccc1O	4	-36	3	56*
Cc1cc(NC(=O)c2ccc(Cl)cc2)c(C)cc1O	0	3	0	-1
COC(=O)c1cc(-c2ccc(S(=O)(=O)N3CCCC3)cc2)c(C(F)(F)F)s1	-1	39	7	4
CCOc1ccc(N/C(SCc2cccc([N+](=O)[O-])c2)=C(/C#N)C(N)=O)cc1	0	-4	-1	-4
CN1C2CCC1/C(=C\c1ccc(F)cc1)C(=O)/C2=C/c1ccc(F)cc1	0	-31	0	2
O=C(CSc1ccc(-c2cccnc2)nn1)Nc1ccc(F)c(F)c1	nt	-6	nt	-2
COc1ccc(Cn2c(=O)c3[nH]cnc3n(-c3ccc(C)cc3)c2=O)cc1	5	1	1	-1
O=C(Nc1ncc(S(=O)(=O)c2ccc([N+](=O)[O-])cc2)s1)c1cccc2ccccc12	1	-70	1	112*
CC(C)Cn1cc(C(=O)N2CCC(C)CC2)c2c3ccccc3n(C)c2c1=O	3	50*	1	-2
CCN(CC)CCn1c2ccccc2c(=O)c2c(O)ccc(O)c21	nt	31	nt	-6
CNC(=O)CN1C(=O)CSc2ncccc21	0	6	0	-1
COc1ccc(C2CC(c3cccs3)=NN2C(=O)CCl)cc1OC (stereo not given)	nt	-13	nt	2
CC(/C=N/NC(=O)c1ccc(CN2c3cccc4cccc(c34)S2(=O)=O)cc1)c1ccccc1 (stereo not given)	3	10	1	7
NC(=Nc1ccccc1)Nc1ccccc1	nt	29	nt	147*
O=C(N/N=C\c1c(O)ccc2ccccc12)c1cncc(Br)c1	nt	-113	nt	167*
C=CCn1c(=O)/c(=C/c2cc(OC)c(OC)c(OC)c2)s/c1=C(/C#N)c1nc2ccccc2n1C	1	-48	1	62*
CCOCCCNC(=O)C1CCCN(S(=O)(=O)c2ccc(-n3cnnn3)cc2)C1 (stereo not given)	nt	-6	nt	0
COc1ccccc1N1C(=O)C(Cl)=C(Nc2ccccc2O)C1=O	0	-124	1	84*
Cc1ccc(-c2ccc(/C=N/NC(=O)Cc3nnc(N)s3)o2)cc1Cl	-1	-6	0	-4
O=c1cc(-c2ccccc2Cl)oc2ccc([N+](=O)[O-])c(O)c12	0	-4	1	-2
O=C1CCc2cc(S(=O)(=O)NCc3ccc(F)cc3)cc3c2N1CCC3	nt	0	nt	2
COc1ccc(CCNC(=O)c2cccn2C)cc1	nt	55*	nt	-1
SMILES	TRPN1 ag	CRFBP-R2 block	TRPML3 ag	CRFBP-R2 agonist
Cc1ccc(-n2nc3c(=O)n(CCCC(=O)N4CCCCC4)nc(C)c3c2C)cc1	nt	4	nt	0
O=S(=O)(Nc1cc(S(=O)(=O)N2CCOCC2)ccc1Cl)c1ccccc1	nt	-8	nt	-2
O=C(O)CCCC(=O)N1CCCC1	2	5	1	1
COC(=O)c1ccsc1NC(=O)c1cccc(OC)c1	-2	12	-1	0
O=C1N/C(=N\S(=O)(=O)Cc2ccccc2)S/C1=C/c1cc([N+](=O)[O-])ccc1O	64*	-132	31*	104*
COC(=O)c1c(C(=O)OC)c(-c2ccc(OC)cc2)n2c1CCC2	nt	6	nt	-2
CC(C)N=C(NC#N)SCc1ccccc1F	-1	6	0	-1
O=C(OCCN1C(=O)c2cccc3c(N4CCOCC4)ccc(c23)C1=O)c1ccc(Cl)cc1	12	-374	7	366*
N=C1/C(=C\c2coc3ccccc3c2=O)C(=O)N=C2SC=CN12	176*	-164	66*	181*
Cc1nnc2n(C)c(=O)c3c4c(sc3n12)COC(C)(C)C4	nt	-12	nt	3
Cc1ccc(S(=O)(=O)NCCC(=O)NCC(c2ccc(F)cc2)N2CCOCC2)cc1 (stereo not given)	nt	7	nt	0
COc1ccc(C2=CC(c3ccc(C)cc3)n3nnnc3N2)cc1 (stereo not given)	0	-81	0	92*
O=C1NCCCCC1NS(=O)(=O)c1cccc2ccccc12 (stereo not given)	nt	69*	nt	-2
CN1CCN(c2nc(-c3ccccc3)ncc2S(=O)(=O)c2ccccc2)CC1	1	-23	1	3
CCCCc1cc2c(c(NC(C)=O)n1)c(=O)oc1ccccc12	1	nt	0	nt
Cc1nn2c(N)c(-c3ccccc3)cnc2c1-c1ccc(Cl)cc1	nt	54*	nt	1
Cc1ccc(S(=O)(=O)Nc2ccccc2C=Nc2cccc(C)c2C)cc1	-1	29	0	0
CC12CCCCN1CCCc1c2[nH]c2ccccc12 (stereo not given)	1	-4	1	50*
O=C(Nc1ccc(Cl)cc1Cl)c1ccc2c(=O)n3c(nc2c1)CCC3	nt	4	nt	29
COc1cc(/C=c2\s/c(=C(/C#N)C(=O)N3CCCC3)n(-c3ccccc3)c2=O)ccc1O	10	-44	3	67*
COc1ccc(C#Cc2c(-c3ccccc3)n(-c3ccccc3)c3ccc(CO)cc23)cc1	nt	118*	nt	2
Cc1ccc(C(=O)NNC(=S)NC(=O)COc2ccccc2)cc1	0	-63	0	142*
Cn1ccnc1SCc1cn2ccccc2n1	1	72*	1	7
O=C(Nc1cccn(Cc2c(Cl)cccc2Cl)c1=O)c1c(Cl)cccc1Cl	-1	52*	-1	2
Cc1c(O)c(CN2CCCCC2)cc2c1oc(=O)c1ccccc12	-1	59*	0	7
SMILES	TRPN1 ag	CRFBP-R2 block	TRPML3 ag	CRFBP-R2 agonist
Cc1cc(C)cc(NC(=O)C2CCCN(c3nc(C)cc(C)n3)C2)c1 (stereo not given)	0	15	1	-1
Cc1ccc(C2=NN(C(=O)c3cccs3)C(c3ccccc3O)C2)cc1 (stereo not given)	2	75*	1	-2
N#C/C(=C/c1ccc(N2CCCCC2)o1)C(=O)Nc1ccc2ccccc2c1	40*	-204	22*	207*
Cc1cc([N+](=O)[O-])c2ccccc2c1NS(=O)(=O)c1ccccc1	nt	119*	nt	-1
O=c1c(/C=C(\O)c2ccc(F)cc2)nc2ccccc2n1-c1ccccc1	-1	-118	0	163*
CN(C)c1ccc(/C=C2\SC(N3CCCCC3)=NC2=O)cc1	nt	-59	nt	51*
CC1(C)CC(=O)C(C=Nc2ccc(O)c(N=CC3=C(O)CC(C)(C)CC3=O)c2)=C(O)C1	0	-11	0	3
COc1ccc(CCN(Cc2cc3cc(C)c(C)cc3nc2Cl)C(=O)C2CC2)cc1	0	-9	0	1
